Data: ChEMBL document CHEMBL1123413, “Synthesis and biological evaluation of 1-(1,2-benzisothiazol-3-yl)- and (1,2-benzisoxazol-3-yl)piperazine derivatives as potential antipsychotic agents” (J Med Chem, 1986)

How the values were obtained:
[1] = target: D(2) dopamine receptor (Rattus norvegicus, UniProt P61169); test: In vitro affinity for rat striatal Dopamine receptor D2 labeled with [3H]spiperone
[2] = target: T1, Adrenergic receptor alpha-1 (Rattus norvegicus, UniProt P15823+P23944+P43140)
T1 sequence (P15823 whole entry): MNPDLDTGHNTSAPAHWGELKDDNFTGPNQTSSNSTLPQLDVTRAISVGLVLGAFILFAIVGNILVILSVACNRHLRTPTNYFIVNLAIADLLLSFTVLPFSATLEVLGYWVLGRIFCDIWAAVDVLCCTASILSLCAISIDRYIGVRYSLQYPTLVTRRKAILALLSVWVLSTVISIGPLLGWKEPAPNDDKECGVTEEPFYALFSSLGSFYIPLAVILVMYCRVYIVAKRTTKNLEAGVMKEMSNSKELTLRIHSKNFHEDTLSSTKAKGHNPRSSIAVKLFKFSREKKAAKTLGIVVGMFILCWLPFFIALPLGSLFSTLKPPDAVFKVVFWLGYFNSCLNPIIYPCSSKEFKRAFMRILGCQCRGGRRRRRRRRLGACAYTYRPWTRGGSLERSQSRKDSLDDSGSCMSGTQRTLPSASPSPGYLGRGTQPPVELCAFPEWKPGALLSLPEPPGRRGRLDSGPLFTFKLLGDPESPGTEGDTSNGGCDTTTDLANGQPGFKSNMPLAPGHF
T1 sequence (P23944 whole entry): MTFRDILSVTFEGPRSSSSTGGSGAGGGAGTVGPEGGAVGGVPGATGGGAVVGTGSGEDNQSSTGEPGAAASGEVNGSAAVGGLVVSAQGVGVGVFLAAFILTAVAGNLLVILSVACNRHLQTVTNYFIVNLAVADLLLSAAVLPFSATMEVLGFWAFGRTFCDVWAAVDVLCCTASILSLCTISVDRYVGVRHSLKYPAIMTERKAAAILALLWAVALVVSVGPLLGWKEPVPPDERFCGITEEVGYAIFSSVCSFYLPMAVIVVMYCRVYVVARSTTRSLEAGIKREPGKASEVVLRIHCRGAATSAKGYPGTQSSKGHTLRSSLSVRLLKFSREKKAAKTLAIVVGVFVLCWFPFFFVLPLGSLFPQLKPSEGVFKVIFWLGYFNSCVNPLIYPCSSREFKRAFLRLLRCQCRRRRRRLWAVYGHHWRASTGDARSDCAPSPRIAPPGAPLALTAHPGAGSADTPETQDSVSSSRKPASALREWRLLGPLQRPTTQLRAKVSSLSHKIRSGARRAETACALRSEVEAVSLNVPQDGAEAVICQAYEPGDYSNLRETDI
T1 sequence (P43140 whole entry): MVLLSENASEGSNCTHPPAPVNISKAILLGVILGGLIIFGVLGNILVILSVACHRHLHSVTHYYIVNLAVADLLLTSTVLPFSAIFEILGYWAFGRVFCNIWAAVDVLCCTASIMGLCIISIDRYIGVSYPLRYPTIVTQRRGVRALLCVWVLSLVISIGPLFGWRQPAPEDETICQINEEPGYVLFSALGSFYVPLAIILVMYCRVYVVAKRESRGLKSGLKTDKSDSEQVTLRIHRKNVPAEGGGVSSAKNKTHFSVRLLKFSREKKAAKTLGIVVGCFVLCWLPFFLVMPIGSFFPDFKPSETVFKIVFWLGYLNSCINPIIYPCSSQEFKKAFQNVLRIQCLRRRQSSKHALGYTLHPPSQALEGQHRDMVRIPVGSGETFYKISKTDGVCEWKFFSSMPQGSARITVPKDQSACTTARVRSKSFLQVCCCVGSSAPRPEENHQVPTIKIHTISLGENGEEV

[3] = organism: Rattus norvegicus; test: Inhibition of conditioned avoidance response (CAR); type: functional
In short: (§1)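 Rats trained to avoid an electric shock, test compound given orally, and block of the conditioned avoidance response scored. ED50 (mg/kg, po) with fiducial limits by the method of Berkson.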

[4] = system: Rattus norvegicus; test: Compound was tested for inhibition of hexobarbatial potentiation in rat when administered perorally; type: functional; conditions: po
In short: (§2)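 Nonfasted male rats given test drug orally, vehicle distilled H2O or 0.5% methocel. Hexobarbital sodium (40 mg/kg) or EtOH (10 mL of 20% solution/kg) given ip at 15, 30, 60 or 120 min postdrug, controls 15 min after vehicle. Loss of righting reflex lasting 1 min scored over about 10–15 min. Dose response at time of peak effect, 10 rats/dose. ED50 and fiducial limits by Berkson's method.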

[5] = Lethal dose after peroral administration in mouse; type: toxicity, organism-based; conditions: in vivo, po
[6] = system: Mus musculus; test: Compound was tested for inhibition of physostigmine lethality in mouse when administered perorally; type: functional; conditions: po
In short: (§3)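 Groups of 10 nonfasted male mice dosed orally with test compound (initial 100 mg/kg) or vehicle (distilled H2O or 0.5% methocel). At 30 min, physostigmine given ip at 1.25 mg/kg, and lethality followed for up to 1 h. Active compounds retested at lower doses, 10 mice/dose, for dose response. ED50 by Berkson's method.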

[7] = system: Mus musculus; test: Compound was tested for inhibition of spontaneous motor activity in mouse when administered perorally; type: functional; conditions: po
[8] = system: Rattus norvegicus; test: (§4) Compound was tested for inhibition of ethanol potentiation in rat when administered perorally; type: functional; conditions: po; in short: as §2
[9] = target: GABA-A receptor; anion channel; test: (§5) Inhibition of [3H]muscimol binding to Gamma-aminobutyric acid (GABA-A) receptor; type: protein-complex assay, Rattus norvegicus
[10] = organism: Rattus norvegicus; test: Compound was tested for its ability to induce catalepsy in rats.; type: functional
In short: (§6)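 Catalepsy was induced in rats with orally dosed compound as a predictor of extrapyramidal liability. ED50 (mg/kg, po) with fiducial limits by Berkson's method.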

[11] = system: Rattus norvegicus; test: Compound was tested for inhibition of spontaneous motor activity in rat when administered perorally; type: functional; conditions: po
[12] = Binding affinity against histamine receptor was measured using radioligand ([3H]-pyrilamine) binding assay
[13] = system: Mus musculus; test: Compound was tested for inhibition of norepinephrine lethality in mouse when administered perorally; type: functional; conditions: po
In short: (§7)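 Groups of 10 nonfasted male mice dosed orally with test compound (initial 100 mg/kg) or vehicle (distilled H2O or 0.5% methocel). Active compounds retested at lower doses, 10 mice/dose, for dose response. ED50 by Berkson's method.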

[14] = organism: Rattus norvegicus; test: Compound was tested for the inhibition of apomorphine-induced stereotype; type: functional
In short: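 In rats, oral test compound was scored for block of apomorphine-induced stereotypy as an in vivo dopamine-system measure. ED50 (mg/kg, po) and fiducial limits by Berkson's method.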

[15] = system: Rattus norvegicus; test: as §4; type: functional; conditions: po; remark: listed apart in the source
In short: (§8)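 Nonfasted male rats received test drug or vehicle (distilled H2O or 0.5% methocel). EtOH (10 mL of 20% solution/kg, ip) followed at 15, 30, 60 or 120 min post-drug; the vehicle group got it at 15 min. Rats were watched about 10–15 min for loss of righting reflex lasting 1 min. Dose response at peak time used 10/dose; ED50 by Berkson.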

[16] = organism: Rattus norvegicus; test: Compound was tested for inhibition of conditioned avoidance response (CAR ); type: functional; in short: as §1
[17] = organism: Rattus norvegicus; test: Compound was tested for its ability to induce catalepsy in rats; type: functional; in short: as §6
[18] = organism: Mus musculus; test: Oral effective dose against norepinephrine-induced lethality in mouse; type: functional; in short: as §7
[19] = organism: Rattus norvegicus; test: Oral effective dose against spontaneous motor activity in rat; type: functional
[20] = organism: Rattus norvegicus; test: Oral effective dose against hexobarbatial potentiation in rat; type: functional
In short: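 Hexobarbital sodium (40 mg/kg, ip) was given to nonfasted male rats 15, 30, 60 or 120 min after test drug, or 15 min after vehicle (distilled H2O or 0.5% methocel). Loss of righting reflex of 1-min duration was scored over about 10–15 min. Dose response at peak-effect time used 10 rats/dose; ED50 and fiducial limits by Berkson.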

[21] = organism: Mus musculus; test: Oral effective dose against physostigmine-induced lethality in mouse; type: functional; in short: as §3
[22] = organism: Rattus norvegicus; test: Oral effective dose against ethanol potentiation in rat; type: functional; in short: as §8
[23] = organism: Mus musculus; test: Oral effective dose against spontaneous motor activity in mouse; type: functional
[24] = target: Gamma-aminobutyric acid receptor subunit gamma-1 (Rattus norvegicus, UniProt P23574); test: as §5
Gamma-aminobutyric acid receptor subunit gamma-1, sequence (P23574 whole entry): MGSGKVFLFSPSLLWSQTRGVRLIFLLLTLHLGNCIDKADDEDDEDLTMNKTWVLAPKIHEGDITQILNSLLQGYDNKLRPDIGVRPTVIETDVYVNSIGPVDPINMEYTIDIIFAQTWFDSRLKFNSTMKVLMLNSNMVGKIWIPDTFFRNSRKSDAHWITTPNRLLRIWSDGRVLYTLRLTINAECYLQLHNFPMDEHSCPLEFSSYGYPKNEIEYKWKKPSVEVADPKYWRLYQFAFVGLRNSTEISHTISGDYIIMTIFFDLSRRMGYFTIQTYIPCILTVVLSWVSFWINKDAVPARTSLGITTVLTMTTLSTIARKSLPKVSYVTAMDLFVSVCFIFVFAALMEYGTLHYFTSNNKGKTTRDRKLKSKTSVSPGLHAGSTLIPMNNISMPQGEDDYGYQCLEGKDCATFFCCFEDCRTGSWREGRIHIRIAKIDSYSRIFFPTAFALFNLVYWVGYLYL

D(2) dopamine receptor, sequence (P61169 whole entry): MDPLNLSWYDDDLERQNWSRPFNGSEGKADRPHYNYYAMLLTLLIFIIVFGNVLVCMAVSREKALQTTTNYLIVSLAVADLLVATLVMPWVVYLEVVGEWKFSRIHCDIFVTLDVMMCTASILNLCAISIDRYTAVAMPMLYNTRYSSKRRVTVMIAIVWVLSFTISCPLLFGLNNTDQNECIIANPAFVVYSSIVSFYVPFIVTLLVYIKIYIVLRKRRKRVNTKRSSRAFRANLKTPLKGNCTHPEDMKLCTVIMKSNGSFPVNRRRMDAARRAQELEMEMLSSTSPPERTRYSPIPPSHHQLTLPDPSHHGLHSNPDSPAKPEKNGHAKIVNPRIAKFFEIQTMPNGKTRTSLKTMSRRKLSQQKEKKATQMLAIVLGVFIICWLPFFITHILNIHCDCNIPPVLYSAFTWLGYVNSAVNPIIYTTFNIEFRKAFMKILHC

IC50 [1] [nM] | IC50 [2] [nM] | SMILES | ED50 [3] [mg/kg] | ED50 [10] [mg/kg] | ED50 [14] [mg/kg] | other results
30 | 2 | OC(CCCN1CCN(c2noc3ccccc23)CC1)c1ccc(F)cc1 (stereo unspecified) | 1 | 2.2 | 2.3 | –
360 | 46 | O=C1CC2(CCCC2)CC(=O)N1CCCCN1CCN(c2noc3ccc(Cl)cc23)CC1 | > 100 | – | – | –
49 | – | CCC1(CC)CC(=O)N(CCCCN2CCN(c3nsc4ccccc34)CC2)C(=O)C1.Cl | – | – | – | ED50 [16]: 35.2 mg/kg
145 | 3 | O=C1CC2(CCCC2)CC(=O)N1CCCN1CCN(c2nsc3ccccc23)CC1 | > 100 | – | – | –
69 | 5 | O=C(CCCN1CCN(c2noc3ccccc23)CC1)c1ccc(F)cc1 | 5.8 | – | – | ED50 [17]: 39.9 mg/kg
2 | 2 | OC(CCCN1CCN(c2nsc3ccccc23)CC1)c1ccc(F)cc1 (stereo unspecified) | 2.4 | – | – | ED50 [17]: 5 mg/kg
25 | 7 | O=C1CC2(CCCC2)CC(=O)N1CCCCN1CCN(c2noc3ccccc23)CC1 | 10.6 | 68.2 | 20.2 | –

More lines, now with the values behind:

SMILES | IC50 [1] [nM] | IC50 [2] [nM] | ED50 [3] [mg/kg] | ED50 [10] [mg/kg] | ED50 [14] [mg/kg] | other results
Cl.c1ccc2c(N3CCNCC3)noc2c1 | > 1000 | 165 | > 100 | – | – | –
CN1CCN(C2=Nc3cc(Cl)ccc3Nc3ccccc32)CC1 [CLOZAPINE] | – | – | – | > 200 | – | ED50 [4]: 1.69 mg/kg; LD50 [5]: 219 mg/kg; ED50 [6]: 5.4 mg/kg; ED50 [7]: 1.9 mg/kg; ED50 [8]: 3.23 mg/kg; IC50 [9]: > 1000 nM; ED50 [11]: 17.5 mg/kg; IC50 [12]: 18 nM; ED50 [13]: 3.5 mg/kg
O=C1CC2(CCCC2)CC(=O)N1CCCCN1CCN(c2nc3ccccc3s2)CC1 | 145 | 454 | > 100 | – | – | –
O=C(CCCN1CCC(O)(c2ccc(Cl)cc2)CC1)c1ccc(F)cc1 [HALOPERIDOL] | – | – | 2.8 | 0.58 | 0.5 | LD50 [5]: 500 mg/kg; ED50 [6]: > 80 mg/kg; ED50 [7]: 0.45 mg/kg; ED50 [15]: 0.28 mg/kg; ED50 [11]: 0.73 mg/kg; ED50 [13]: 26 mg/kg
CN1CCN(CCCN2c3ccccc3Sc3ccc(C(F)(F)F)cc32)CC1 [TRIFLUOPERAZINE] | – | 350 | 6.9 | 3 | 6.5 | –
CSc1ccc2c(c1)N(CCC1CCCCN1C)c1ccccc1S2 (stereo unspecified) [THIORIDAZINE] | – | – | – | – | 280 | LD50 [5]: 250 mg/kg; ED50 [18]: 2.2 mg/kg; ED50 [19]: 33 mg/kg; ED50 [20]: 27.3 mg/kg; ED50 [21]: 45 mg/kg; ED50 [22]: 56 mg/kg; ED50 [23]: 12.8 mg/kg; IC50 [24]: > 1000 nM
CC1CN(CCCCN2C(=O)CC3(CCCC3)CC2=O)CCN1c1nsc2ccccc12 (stereo unspecified) | 64 | – | > 100 | – | – | –
